This is an account of results in paper PMC8114154 (Journal of Applied Glycoscience, 2019).

The subject of one assay is AsojAgdL. As to the kind of experiment: glucose release. In kind it is biochemical, Aspergillus sojae. Particulars: 20 mM MES pH 6.0, 40 °C, 60 min. The method in brief:
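Recombinant enzyme expressed in A. nidulans, purified by His-Trap affinity then Superdex 200 gel filtration. Incubated with substrates at various concentrations for 60 min at 40 °C. Stopped with 10 % oxalic acid and 10 min boiling. Released glucose quantified by glucose assay kit. Km from nonlinear-regression Michaelis–Menten fit of initial velocities over the low-concentration range only.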

The target of the next assay is T1, AnigAgdA (Aspergillus niger, UniProt P56526).
T1 sequence (P56526 26-985): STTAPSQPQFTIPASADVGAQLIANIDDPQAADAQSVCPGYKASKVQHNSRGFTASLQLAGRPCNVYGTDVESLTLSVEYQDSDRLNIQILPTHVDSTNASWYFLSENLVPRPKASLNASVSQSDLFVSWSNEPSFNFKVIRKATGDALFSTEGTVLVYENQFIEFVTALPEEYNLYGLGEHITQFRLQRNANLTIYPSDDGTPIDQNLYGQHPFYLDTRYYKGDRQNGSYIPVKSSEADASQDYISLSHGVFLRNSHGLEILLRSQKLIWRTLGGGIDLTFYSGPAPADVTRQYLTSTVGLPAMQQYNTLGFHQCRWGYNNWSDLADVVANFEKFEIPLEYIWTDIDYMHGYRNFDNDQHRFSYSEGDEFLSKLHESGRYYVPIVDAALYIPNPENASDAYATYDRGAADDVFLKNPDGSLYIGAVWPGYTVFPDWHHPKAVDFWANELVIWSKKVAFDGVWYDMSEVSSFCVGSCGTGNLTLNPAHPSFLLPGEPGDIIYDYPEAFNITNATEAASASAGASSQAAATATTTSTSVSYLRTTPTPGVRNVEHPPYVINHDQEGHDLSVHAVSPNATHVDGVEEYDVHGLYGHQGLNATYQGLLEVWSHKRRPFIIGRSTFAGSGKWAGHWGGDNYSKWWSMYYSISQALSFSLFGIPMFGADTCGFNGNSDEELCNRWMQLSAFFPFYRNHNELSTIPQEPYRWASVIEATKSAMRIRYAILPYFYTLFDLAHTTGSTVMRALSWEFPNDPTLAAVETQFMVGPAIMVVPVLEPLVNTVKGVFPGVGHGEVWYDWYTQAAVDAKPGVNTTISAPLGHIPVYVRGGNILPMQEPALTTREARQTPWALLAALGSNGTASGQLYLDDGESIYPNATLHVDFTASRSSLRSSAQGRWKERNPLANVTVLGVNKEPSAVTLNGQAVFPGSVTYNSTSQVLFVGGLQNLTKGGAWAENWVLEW
As to the kind of experiment: glucose release, fit of v = Vmax[S]/. Particulars: 20 mM acetate pH 4.0, 40 °C, 60 min; substrate inhibition. Type of assay: biochemical.

[1] abbreviates: low substrate range only (substrate inhibition).

For `OC[C@H]1O[C@H](OC[C@H]2O[C@H](OC[C@H]3O[C@H](OC[C@H]4O[C@H](OC[C@H]5O[C@H](OC[C@H]6OC(O)[C@H](O)[C@@H](O)[C@@H]6O)[C@H](O)[C@@H](O)[C@@H]5O)[C@H](O)[C@@H](O)[C@@H]4O)[C@H](O)[C@@H](O)[C@@H]3O)[C@H](O)[C@@H](O)[C@@H]2O)[C@H](O)[C@@H](O)[C@@H]1O` (stereo partly shown) [Isomaltohexaose], in the assay with AsojAgdL, the Km came out at 1100 ± 200 µM.

As for `OC[C@H]1O[C@H](OC[C@H]2O[C@H](OC[C@H]3O[C@H](OC[C@H]4O[C@H](OC[C@H]5OC(O)[C@H](O)[C@@H](O)[C@@H]5O)[C@H](O)[C@@H](O)[C@@H]4O)[C@H](O)[C@@H](O)[C@@H]3O)[C@H](O)[C@@H](O)[C@@H]2O)[C@H](O)[C@@H](O)[C@@H]1O` (stereo partly shown) [Isomaltopentaose], in the assay with AsojAgdL, the Michaelis-Menten constant (Km) was 900 ± 100 µM.

`OC[C@H]1O[C@H](OC[C@H]2OC(O)[C@H](O)[C@@H](O)[C@@H]2O)[C@H](O)[C@@H](O)[C@@H]1O` (stereo partly shown) [Isomaltose]: in the assay on AsojAgdL, the Michaelis-Menten constant (Km) stood at 2000 ± 300 µM.

With `OC[C@H]1O[C@H](OC[C@H]2O[C@H](OC[C@H]3O[C@H](OC[C@H]4OC(O)[C@H](O)[C@@H](O)[C@@H]4O)[C@H](O)[C@@H](O)[C@@H]3O)[C@H](O)[C@@H](O)[C@@H]2O)[C@H](O)[C@@H](O)[C@@H]1O` (stereo partly shown) [Isomaltotetraose], the Michaelis constant (Km) with AsojAgdL was 2400 ± 800 µM.

On to `OC[C@H]1O[C@H](OC[C@H]2O[C@H](OC[C@H]3OC(O)[C@H](O)[C@@H](O)[C@@H]3O)[C@H](O)[C@@H](O)[C@@H]2O)[C@H](O)[C@@H](O)[C@@H]1O` (stereo partly shown) [Isomaltotriose], for which the Km in the assay with AsojAgdL was 500 ± 100 µM.

Take `OC[C@H]1O[C@H](O[C@H]2C(O)O[C@H](CO)[C@@H](O)[C@@H]2O)[C@H](O)[C@@H](O)[C@@H]1O` (stereo partly shown) [Kojibiose]: in the assay with AsojAgdL, the Michaelis constant (Km) came out at 2100 ± 300 µM.

Compound `OC[C@H]1O[C@H](O[C@H]2[C@H](O)[C@@H](O)[C@@H](O[C@H]3[C@H](O)[C@@H](O)[C@@H](O[C@H]4[C@H](O)[C@@H](O)[C@@H](O[C@H]5[C@H](O)[C@@H](O)[C@@H](O[C@H]6[C@H](O)[C@@H](O)C(O)O[C@@H]6CO)O[C@@H]5CO)O[C@@H]4CO)O[C@@H]3CO)O[C@@H]2CO)[C@H](O)[C@@H](O)[C@@H]1O` (stereo partly shown) [Maltohexaose] returned a Ki on AnigAgdA of 30.8 ± 7.0 mM. Moreover, the Michaelis-Menten constant (Km) with AsojAgdL (setting [1]) was found to be 900 ± 100 µM.

With `OC[C@H]1O[C@H](O[C@H]2[C@H](O)[C@@H](O)[C@@H](O[C@H]3[C@H](O)[C@@H](O)[C@@H](O[C@H]4[C@H](O)[C@@H](O)[C@@H](O[C@H]5[C@H](O)[C@@H](O)C(O)O[C@@H]5CO)O[C@@H]4CO)O[C@@H]3CO)O[C@@H]2CO)[C@H](O)[C@@H](O)[C@@H]1O` (stereo partly shown) [Maltopentaose], on AnigAgdA, the Ki was found to be 19.6 ± 2.2 mM. In the assay on AsojAgdL (setting [1]), the Km amounted to 900 ± 100 µM.

In turn, `OC[C@H]1O[C@H](O[C@H]2[C@H](O)[C@@H](O)C(O)O[C@@H]2CO)[C@H](O)[C@@H](O)[C@@H]1O` (stereo partly shown) [Maltose] yielded a Ki at AnigAgdA of 12.0 ± 3.6 mM. In addition, the Km in the assay on AsojAgdL turned out to be 2200 ± 300 µM.

Turning to `OC[C@H]1O[C@H](O[C@H]2[C@H](O)[C@@H](O)[C@@H](O[C@H]3[C@H](O)[C@@H](O)[C@@H](O[C@H]4[C@H](O)[C@@H](O)C(O)O[C@@H]4CO)O[C@@H]3CO)O[C@@H]2CO)[C@H](O)[C@@H](O)[C@@H]1O` (stereo partly shown) [Maltotetraose], in the assay with AsojAgdL (setting [1]), the Michaelis-Menten constant (Km) was found to be 1600 ± 100 µM.

`OC[C@H]1O[C@H](O[C@H]2[C@H](O)[C@@H](O)[C@@H](O[C@H]3[C@H](O)[C@@H](O)C(O)O[C@@H]3CO)O[C@@H]2CO)[C@H](O)[C@@H](O)[C@@H]1O` (stereo partly shown) [Maltotriose]: the Ki at AnigAgdA turned out to be 3.8 ± 0.7 mM. The Michaelis-Menten constant (Km) in the assay on AsojAgdL (setting [1]) came out at 2000 µM.

With `OC[C@H]1O[C@H](O[C@H]2[C@H](O)[C@@H](CO)OC(O)[C@@H]2O)[C@H](O)[C@@H](O)[C@@H]1O` (stereo partly shown) [Nigerose], in the assay on AsojAgdL, the Michaelis constant (Km) amounted to 2500 ± 400 µM.

Broadly, the Km is the substrate concentration at which the rate is half of its maximum.
